Assay results reported in ChEMBL document CHEMBL1671816, “Design and synthesis of oxymatrine analogues overcoming drug resistance in hepatitis B virus through targeting host heat stress cognate 70” (J Med Chem, 2011).

Tested on: Hepatitis B virus
Assay: Antiviral activity against wild type HBV infected in human Huh7.5 cells assessed as reduction of viral replication at 0.16 ug/ml after 36 hrs
Format: functional
Settings: Huh-7, 36 h
How it was run: (§1)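 Huh7.5 cells (DMEM, 10% inactivated FBS, 1% pen-strep) plated at 2 × 10^5 per well, incubated overnight, then transiently transfected for 24 h with pcDNA3.1 carrying the full wild-type or lamivudine-resistant (rtL180M + rtM204V) HBV genome. After a PBS wash, treated in fresh medium for 36 h. Replicative-intermediate HBV DNA measured by real-time PCR. Run twice; mean and SD.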

Compound | inhibition at 0.16 µg/mL [%]
Nc1ccn([C@@H]2CS[C@H](CO)O2)c(=O)n1 [LAMIVUDINE] | 64

Tested on: Mus musculus
Assay: Acute toxicity in ICR mouse assessed as mortality at up to 750 mg/kg, po after 7 days
Format: organism-based
Design: dose 750 mg/kg, route oral
Settings: in vivo, 168 h
How it was run: (§2)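 Male and female ICR mice (22.0 ± 1.0 g), 10 per group (5 male, 5 female), given a single oral dose of 0 (1% polysorbate-80 in saline), 250, 500 or 750 mg/kg. Survival and body weight were monitored for 7 days. Blood was then drawn for AST, ALT, BUN and CRE as liver and kidney function markers.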

Compound | Activity
CCOC1CC(=O)N2C[C@@H]3CCCN4CCC[C@@H]([C@H]34)[C@H]2C1 (stereo not given in full) | Non-toxic

Tested on: not listed separately
Assay: Acute toxicity in po dosed ICR mouse assessed as mortality after 7 days
Format: organism-based
Settings: in vivo
How it was run: as §2

Compound | LD50 at 168 h [mg/kg]
CCOC1CC(=O)N2C[C@@H]3CCCN4CCC[C@@H]([C@H]34)[C@H]2C1 (stereo not given in full) | > 750

Tested on: HepG2 2.2.15
Assay: Inhibition of Hsc70 mRNA expression in human HepG2(2.2.15) cells at 100 ug/ml after 24 hrs by RT-PCR analysis
Format: functional
Settings: HepG2 2.2.15, 24 h
How it was run: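 HepG2.2.15 cells seeded at 5 × 10^4 per well in Opti-MEM with 10% FBS, grown for one day, then exposed to compound at 100 μg/mL for 24 h. Total RNA isolated with TRIZOL. Hsc70 mRNA measured by real-time RT-PCR with GAPDH as the reference gene.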

Compound | inhibition at 100 µg/mL [%]
COC1=CC[C@@H]2[C@H]3CCCN4CCC[C@@H](CN2C1=O)[C@@H]34 | 39.7
CCOC(=O)OC1C[C@@H]2[C@H]3CCCN4CCC[C@@H](CN2C(=O)C1OC(=O)OCC)[C@@H]34 (stereo not given in full) | < 10
CCOC(=O)OC1C[C@@H]2[C@H]3CCCN4CCC[C@@H](CN2C(=O)C1O)[C@@H]34 (stereo not given in full) | 54.8
O=C1C(OCc2ccccc2)C(OCc2ccccc2)C[C@@H]2[C@H]3CCCN4CCC[C@@H](CN12)[C@@H]34 (stereo not given in full) | 45.4
CC(Cl)C(=O)OC1C[C@@H]2[C@H]3CCCN4CCC[C@@H](CN2C(=O)C1O)[C@@H]34.Cl (stereo not given in full) | 48.6
O=C1CC(O)C[C@@H]2[C@H]3CCCN4CCC[C@@H](CN12)[C@@H]34 (stereo not given in full) [13-HYDROXYMATRINE] | 50.4
COC1C[C@@H]2[C@H]3CCCN4CCC[C@@H](CN2C(=O)C1OC)[C@@H]34 (stereo not given in full) | 39.3
CNC1CC(=O)N2C[C@@H]3CCCN4CCC[C@@H]([C@H]34)[C@H]2C1 (stereo not given in full) | 40.1
COC1CC(=O)N2C[C@@H]3CCCN4CCC[C@@H]([C@H]34)[C@H]2C1 (stereo not given in full) | 48.6
O=C1C=CC[C@@H]2[C@H]3CCC[N+]4([O-])CCC[C@@H](CN12)[C@@H]34 (stereo not given in full) [OXYSOPHOCARPINE] | 15.3
O=C(OC1C[C@@H]2[C@H]3CCCN4CCC[C@@H](CN2C(=O)C1OC(=O)c1ccc(F)c([N+](=O)[O-])c1)[C@@H]34)c1ccc(F)c([N+](=O)[O-])c1 (stereo not given in full) | 30.8
O=C(OC1CC(=O)N2C[C@@H]3CCCN4CCC[C@@H]([C@H]34)[C@H]2C1)c1ccccc1 (stereo not given in full) | 51
O=C1CCC[C@@H]2[C@H]3CCCN4CCC[C@@H](CN12)[C@@H]34 [MATRINE] | 52.4
Cl.O=C(OC1C[C@@H]2[C@H]3CCCN4CCC[C@@H](CN2C(=O)C1O)[C@@H]34)c1ccccc1 (stereo not given in full) | 34.5
O=C1CC(C[N+](=O)[O-])C[C@@H]2[C@H]3CCCN4CCC[C@@H](CN12)[C@@H]34 (stereo not given in full) | 35.8
O=C1C=CC[C@@H]2[C@H]3CCCN4CCC[C@@H](CN12)[C@@H]34 [SOPHOCARPINE] | 21.6
O=C(OC1C[C@@H]2[C@H]3CCCN4CCC[C@@H](CN2C(=O)C1O)[C@@H]34)c1ccc(F)c([N+](=O)[O-])c1 (stereo not given in full) | 43.4
O=C1CCC[C@@H]2[C@H]3CCC[N+]4([O-])CCC[C@@H](CN12)[C@@H]34 (stereo not given in full) [OXYMATRINE] | 55
CCOC1CC(=O)N2C[C@@H]3CCCN4CCC[C@@H]([C@H]34)[C@H]2C1 (stereo not given in full) | 74.1
O=C1CC(OCc2ccccc2)C[C@@H]2[C@H]3CCCN4CCC[C@@H](CN12)[C@@H]34 (stereo not given in full) | 24.7
CC(=O)OC1C[C@@H]2[C@H]3CCCN4CCC[C@@H](CN2C(=O)C1O)[C@@H]34.Cl (stereo not given in full) | 37.1
Cl.O=C(CCl)OC1C[C@@H]2[C@H]3CCCN4CCC[C@@H](CN2C(=O)C1O)[C@@H]34 (stereo not given in full) | 88.2
O=C1C(O)C(O)C[C@@H]2[C@H]3CCCN4CCC[C@@H](CN12)[C@@H]34 (stereo not given in full) [13,14-DIHYDROXYMATRINE] | 38.9

Tested on: Hepatitis B virus
Assay: Antiviral activity against lamivudine-resistant HBV infected in human Huh7.5 cells assessed as reduction of viral replication at 0.16 ug/ml after 36 hrs
Format: functional
Settings: Huh-7, 36 h
How it was run: (§3)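 Huh7.5 cells (2 × 10^5/well) were plated, incubated overnight, then transiently transfected for 24 h with pcDNA3.1 carrying wild-type or lamivudine-resistant HBV (rtL180M + rtM204V). After a PBS wash they got fresh medium with drug (0.16 μg/mL for line 6, 37 μg/mL for line 7) for 36 h. HBV DNA replicative intermediate was measured by real-time PCR; experiment run twice, mean and SD.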

Compound | inhibition at 0.16 µg/mL [%]
Nc1ccn([C@@H]2CS[C@H](CO)O2)c(=O)n1 [LAMIVUDINE] | 28

Tested on: Hepatitis B virus
Assay: Antiviral activity against lamivudine-resistant HBV infected in human Huh7.5 cells assessed as reduction of viral replication at 37 ug/ml after 36 hrs
Format: functional
Settings: Huh-7, 36 h, read-out: INH
How it was run: as §3

Compound | inhibition at 37 µg/mL [%]
CCOC1CC(=O)N2C[C@@H]3CCCN4CCC[C@@H]([C@H]34)[C@H]2C1 (stereo not given in full) | 35

Tested on: not listed separately
Assay: Cytotoxicity against human HepG2(2.2.15) cells after 9 days
Format: cell-based
Settings: read-out: TC50
How it was run: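 Cytotoxicity in HepG2.2.15 cells cultured for 9 days at 37 °C, seeded at 2 × 10^4 per well. TC50 is the concentration killing 50% of cells relative to untreated controls.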

Compound | CC50 at 216 h [µM]
CCOC(=O)OC1C[C@@H]2[C@H]3CCCN4CCC[C@@H](CN2C(=O)C1O)[C@@H]34 (stereo not given in full) | 1000
O=C1C(OCc2ccccc2)C(OCc2ccccc2)C[C@@H]2[C@H]3CCCN4CCC[C@@H](CN12)[C@@H]34 (stereo not given in full) | 37
CC(Cl)C(=O)OC1C[C@@H]2[C@H]3CCCN4CCC[C@@H](CN2C(=O)C1O)[C@@H]34.Cl (stereo not given in full) | > 1000
CNC1CC(=O)N2C[C@@H]3CCCN4CCC[C@@H]([C@H]34)[C@H]2C1 (stereo not given in full) | > 1000
COC1CC(=O)N2C[C@@H]3CCCN4CCC[C@@H]([C@H]34)[C@H]2C1 (stereo not given in full) | 1110
O=C(OC1CC(=O)N2C[C@@H]3CCCN4CCC[C@@H]([C@H]34)[C@H]2C1)c1ccccc1 (stereo not given in full) | 236
Cl.O=C(OC1C[C@@H]2[C@H]3CCCN4CCC[C@@H](CN2C(=O)C1O)[C@@H]34)c1ccccc1 (stereo not given in full) | 136
O=C1CC(C[N+](=O)[O-])C[C@@H]2[C@H]3CCCN4CCC[C@@H](CN12)[C@@H]34 (stereo not given in full) | > 1000
O=C(O)P(=O)(O)O [FOSCARNET] | > 1000
CCOC1CC(=O)N2C[C@@H]3CCCN4CCC[C@@H]([C@H]34)[C@H]2C1 (stereo not given in full) | 481
O=C1CC(OCc2ccccc2)C[C@@H]2[C@H]3CCCN4CCC[C@@H](CN12)[C@@H]34 (stereo not given in full) | 136
CC(=O)OC1C[C@@H]2[C@H]3CCCN4CCC[C@@H](CN2C(=O)C1O)[C@@H]34.Cl (stereo not given in full) | > 1000
Cl.O=C(CCl)OC1C[C@@H]2[C@H]3CCCN4CCC[C@@H](CN2C(=O)C1O)[C@@H]34 (stereo not given in full) | 1100
O=C1C(O)C(O)C[C@@H]2[C@H]3CCCN4CCC[C@@H](CN12)[C@@H]34 (stereo not given in full) [13,14-DIHYDROXYMATRINE] | > 1000

Tested on: Hepatitis B virus
Assay: Antiviral activity against wild type HBV infected in human Huh7.5 cells assessed as reduction of viral replication at 37 ug/ml after 36 hrs
Format: functional
Settings: Huh-7, 36 h, read-out: INH
How it was run: as §1

Compound | inhibition at 37 µg/mL [%]
CCOC1CC(=O)N2C[C@@H]3CCCN4CCC[C@@H]([C@H]34)[C@H]2C1 (stereo not given in full) | 32

Tested on: Mus musculus
Assay: Acute toxicity in ICR mouse assessed as change in body weight at up to 750 mg/kg, po after 7 days
Format: organism-based
Design: dose 750 mg/kg, route oral
Settings: in vivo, 168 h
How it was run: as §2

Compound | Activity
CCOC1CC(=O)N2C[C@@H]3CCCN4CCC[C@@H]([C@H]34)[C@H]2C1 (stereo not given in full) | Non-toxic

Tested on: Mus musculus
Assay: Acute toxicity in ICR mouse assessed as kidney function at up to 750 mg/kg, po after 7 days
Format: organism-based
Design: dose 750 mg/kg, route oral
Settings: in vivo, 168 h
How it was run: as §2

Compound | Activity
CCOC1CC(=O)N2C[C@@H]3CCCN4CCC[C@@H]([C@H]34)[C@H]2C1 (stereo not given in full) | Non-toxic

Tested on: Hepatitis B virus (human)
Assay: Antiviral activity against HBV in human HepG2(2.2.15) cells assessed as reduction of viral DNA level after 9 days by RT-PCR analysis
Settings: HepG2 2.2.15, 216 h

Compound | IC50 [µM]
CCOC(=O)OC1C[C@@H]2[C@H]3CCCN4CCC[C@@H](CN2C(=O)C1O)[C@@H]34 (stereo not given in full) | 23.9
O=C1C(OCc2ccccc2)C(OCc2ccccc2)C[C@@H]2[C@H]3CCCN4CCC[C@@H](CN12)[C@@H]34 (stereo not given in full) | 2.76
CC(Cl)C(=O)OC1C[C@@H]2[C@H]3CCCN4CCC[C@@H](CN2C(=O)C1O)[C@@H]34.Cl (stereo not given in full) | 592
CNC1CC(=O)N2C[C@@H]3CCCN4CCC[C@@H]([C@H]34)[C@H]2C1 (stereo not given in full) | 168
COC1CC(=O)N2C[C@@H]3CCCN4CCC[C@@H]([C@H]34)[C@H]2C1 (stereo not given in full) | 121
O=C(OC1CC(=O)N2C[C@@H]3CCCN4CCC[C@@H]([C@H]34)[C@H]2C1)c1ccccc1 (stereo not given in full) | 16.3
Cl.O=C(OC1C[C@@H]2[C@H]3CCCN4CCC[C@@H](CN2C(=O)C1O)[C@@H]34)c1ccccc1 (stereo not given in full) | 42.6
O=C1CC(C[N+](=O)[O-])C[C@@H]2[C@H]3CCCN4CCC[C@@H](CN12)[C@@H]34 (stereo not given in full) | 54.5
O=C(O)P(=O)(O)O [FOSCARNET] | 106
CCOC1CC(=O)N2C[C@@H]3CCCN4CCC[C@@H]([C@H]34)[C@H]2C1 (stereo not given in full) | 9.55
O=C1CC(OCc2ccccc2)C[C@@H]2[C@H]3CCCN4CCC[C@@H](CN12)[C@@H]34 (stereo not given in full) | 14.4
CC(=O)OC1C[C@@H]2[C@H]3CCCN4CCC[C@@H](CN2C(=O)C1O)[C@@H]34.Cl (stereo not given in full) | 346
Cl.O=C(CCl)OC1C[C@@H]2[C@H]3CCCN4CCC[C@@H](CN2C(=O)C1O)[C@@H]34 (stereo not given in full) | 14
O=C1C(O)C(O)C[C@@H]2[C@H]3CCCN4CCC[C@@H](CN12)[C@@H]34 (stereo not given in full) [13,14-DIHYDROXYMATRINE] | 47.1

Tested on: Mus musculus
Assay: Acute toxicity in ICR mouse assessed as liver function at up to 750 mg/kg, po after 7 days
Format: organism-based
Design: dose 750 mg/kg, route oral
Settings: in vivo, 168 h
How it was run: as §2

Compound | Activity
CCOC1CC(=O)N2C[C@@H]3CCCN4CCC[C@@H]([C@H]34)[C@H]2C1 (stereo not given in full) | Non-toxic
